# Results collected from several papers.
# SGK2: Serine/threonine-protein kinase Sgk2 (SGK2, Homo sapiens, UniProt Q9HBY8)
# PSMB6: Proteasome subunit beta type-6 (PSMB6, Homo sapiens, UniProt P28072)
# PRKAA2: 5'-AMP-activated protein kinase catalytic subunit alpha-2 (PRKAA2, Homo sapiens, UniProt P54646)
# Stromelysin-2: Stromelysin-2 (Homo sapiens, UniProt P09238)
Structure (SMILES),target,assay,conditions,measurement,result
N#C[C@@H]1CC(F)(F)CN1C(=O)CNC(=O)c1ccnc2ccccc12,"Prolyl endopeptidase FAP (FAP, Homo sapiens, UniProt Q12884)","enzyme activity, inhibitor",0.1 µM,inhibition,100%
Cn1cc(-c2cccc(N3CCc4c(sc5c4CC(C)(C)C5)C3=O)c2CO)cc(Nc2ccncn2)c1=O,SGK2,"enzyme activity, inhibitor",1 µM,inhibition,3%
N=C(N)c1ccc2cc(OC(=O)c3ccc(N=C(N)N)cc3)ccc2c1,"Dipeptidyl peptidase 4 (DPP4, Homo sapiens, UniProt P27487)","enzyme activity, inhibitor",10 µM,inhibition,18%
Nc1cccc(-c2nsc(=O)o2)c1,PSMB6,"enzyme activity, inhibitor",,kinact/KI,0.61 M⁻¹ s⁻¹
O=C(Nc1cccnn1)N1CCN([C@@H]2CCOc3cc(C(F)(F)F)ccc32)CC1,"C-X-C chemokine receptor type 4 (CXCR4, Homo sapiens, UniProt P61073)",cell-free assay,20 µM,inhibition,-21%
Nc1ncc(-c2nc(N3CCOCC3)nc(N3CCOCC3)n2)c(C(F)F)n1,PRKAA2,"cell-free assay, competition with immobilised ligand",10 µM,remaining binding,91%
Cn1cc(-c2cc(F)cc(N3CCn4c(cc5c4CCCC5)C3=O)c2CO)cc(Nc2ccc(N3CCN(C4COC4)CC3)cn2)c1=O,SGK2,"enzyme activity, inhibitor",0.1 µM,inhibition,12%
CN(C)C(=O)COC(=O)Cc1ccc(OC(=O)c2ccc(NC(=N)N)cc2)cc1,Stromelysin-2,"enzyme activity, inhibitor",10 µM,inhibition,29%
C#Cc1n[nH]c2c(-c3cn([C@@H](C)c4ccccc4)c(=O)[nH]c3=O)cc(F)cc12,"Cyclin-dependent kinase 9, with cyclin T1 (CDK9, Homo sapiens, UniProt P50750)","enzyme activity, inhibitor",0.1 µM,inhibition,-1.8%
COc1ccc(S(=O)(=O)N(CC(=O)NO)CC(C)C)cc1,Stromelysin-2,"enzyme activity, inhibitor",0.1 µM,inhibition,25%
CSc1sc(C)cc1-c1nsc(=O)o1,PSMB6,"enzyme activity, inhibitor",,kinact/KI,0.03 M⁻¹ s⁻¹
COc1ncccc1-c1cnn2ccc(N3CCN(C(=O)OC(C)C)CC3)nc12,"Bone morphogenetic protein receptor type-2 (BMPR2, Homo sapiens, UniProt Q13873)","binding, competition with immobilised ligand",1 µM,remaining binding,72%
C#Cc1n[nH]c2c(-c3cn([C@@H](C)c4ccccn4)c(=O)[nH]c3=O)cc(F)cc12,"Proto-oncogene tyrosine-protein kinase Src (SRC, Homo sapiens, UniProt P12931)","enzyme activity, inhibitor",0.1 µM,inhibition,12.9%
Oc1cc(Br)cc(Br)c1Oc1ccc(Br)cc1Br,"Sulfotransferase 1E1 (SULT1E1, Homo sapiens, UniProt P49888)","enzyme activity, substrate",,Km,63.2 µM
CCOC(=O)c1ccc(OC(=O)CCCCCNC(=N)N)cc1,Stromelysin-2,"enzyme activity, inhibitor",10 µM,inhibition,12%
Cc1nn(C)cc1-c1nc2c(N3CCN(Cc4ccc(Cl)cc4)CC3)c(Cl)cnc2[nH]1,PRKAA2,"binding, competition with immobilised ligand",1 µM,remaining binding,0.9%
